Results from ChEMBL document CHEMBL1146517, “Scleritodermin A, a cytotoxic cyclic peptide from the lithistid sponge Scleritoderma nodosum” (J Nat Prod, 2004).
Blank lines part the entries; values can stand above or below the molecule they belong to. Calls of active or inactive are those of the source. No cut-off for these calls is given here.

Tests used:
[1] = test system: HCT-116; assay: Cytotoxicity against VM46-resistant human HCT116 cells overexpressing P-gp after 72 hrs by MTS assay; assay type: functional, cell-based; settings: HCT-116, 72 h
How it was run: (§1)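 Cells grown in RPMI 1640 with 5 mM HEPES and 10% FBS; HCT116/VM46 is a multidrug-resistant subline of HCT116. Seeded in microtiter plates, compound added 24 h later as serial dilutions, then 72 h at 37 °C. MTS plus phenazine methosulfate added, absorbance read at 492 nm as viable-cell measure; IC50 reported.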

[2] = test system: HCT-116; assay: Cytotoxicity against human HCT116 cells after 72 hrs by MTS assay; assay type: functional, cell-based; settings: HCT-116, 72 h; how it was run: as §1
[3] = species: Bos taurus; assay: Inhibition of GTP-induced calf brain tubulin polymerization at 10 uM
How it was run: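 Twice-cycled calf brain tubulin in 100 mM MES pH 6.6, 1 mM EGTA, 0.5 mM MgCl2, preincubated with compound. Polymerization started with 500 µM GTP; absorbance at 350 nm read every 36 s in cuvettes held at 37 °C.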

[4] = test system: A2780; assay: Cytotoxicity against human A2780 cells after 72 hrs by MTS assay; assay type: functional, cell-based; settings: A2780, 72 h; how it was run: as §1
[5] = test system: A2780; assay: Cell cycle arrest in human A2780 cells assessed as accumulation at G2/M phase at 1.3 uM after 24 hrs by flow cytometry analysis; assay type: functional, cell-based
How it was run: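 A2780 cells seeded in six-well plates, compound added next day for 24 h. Cells trypsinized, fixed overnight in 80% ethanol at -20 °C, PBS-washed, stained 1 h at RT with propidium iodide (50 µg/mL) and RNase (10 µg/mL). Flow cytometry; G0/G1, S and G2-M fractions calculated from DNA histograms.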

[6] = test system: SK-BR-3; assay: Cytotoxicity against human SKBR3 cells after 72 hrs by MTS assay; assay type: functional, cell-based; settings: SK-BR-3, 72 h; how it was run: as §1
[7] = test system: A2780; assay: Induction of apoptosis in human A2780 cells at 1.3 uM after 24 hrs by TUNEL assay; assay type: functional
How it was run: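 A2780 cells seeded in six-well plates, treated the next day for 24 h, then collected. Apoptosis scored by TUNEL assay read by flow cytometry, with doublet discrimination gates during acquisition and analysis; apoptosis expressed as fold induction.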

[8] = test system: HCT-116; assay: Ratio of IC50 for VM46-resistant human HCT116 cells overexpressing P-gp to IC50 for human HCT116 cells; assay type: functional

inhibition [3]: 50%
SMILES: CC[C@@H](C)[C@@H]1NC(=O)[C@@H]2CCCN2C(=O)[C@@H](NC(=O)[C@@H]2CCCN2C(=O)[C@@H](COC)NS(=O)(=O)[O-])COC(=O)/C(C)=C\C(C)=C\c2csc(n2)[C@H](Cc2ccc(O)cc2)NC(=O)C1=O.[Na+] [SCLERITODERMIN A]
IC50 [1]: 5600 nM
IC50 [2]: 1900 nM
IC50 [4]: 940 nM
Activity [5]: Active
IC50 [6]: 670 nM
fold change (FC) [7]: 5.5
Ratio IC50 [8]: 2.9

SMILES: CC[C@]1(O)C[C@@H]2CN(CCc3c([nH]c4ccccc34)[C@@](C(=O)OC)(c3cc4c(cc3OC)N(C)[C@H]3[C@@](O)(C(=O)OC)[C@H](OC(C)=O)[C@]5(CC)C=CCN6CC[C@]43[C@@H]65)C2)C1 [VINBLASTINE]
IC50 [1]: 135 nM
IC50 [2]: 3 nM
IC50 [4]: 5 nM
IC50 [6]: 72 nM
Ratio IC50 [8]: 45
